Published values of several laboratories.
Lines come from different studies, so protocols differ.
RET: Proto-oncogene tyrosine-protein kinase receptor Ret (RET, Homo sapiens, UniProt P07949)
RET M918T: Proto-oncogene tyrosine-protein kinase receptor Ret (RET, Homo sapiens, UniProt P07949, M918T)
RET V804M: Proto-oncogene tyrosine-protein kinase receptor Ret (RET, Homo sapiens, UniProt P07949, V804M)
RET V804L: Proto-oncogene tyrosine-protein kinase receptor Ret (RET, Homo sapiens, UniProt P07949, V804L)

SMILES | target | read-out | mode | technique | tested at | measurement | result
CC(=O)Nc1cccc2c1CCN(C(=O)CCNC(=O)c1ccsc1)C2 | RET | enzyme activity | inhibitor | radiometric | 0.1 µM | remaining activity | 104%
N[C@H]1CCN(c2nccc(-c3cnn4ncccc34)n2)C1 | RET | binding |  |  | 1 µM | remaining binding | 51%
Cc1ccc(NC(=O)c2ccc(C)c(C(F)(F)F)c2)cc1C#Cc1nn(C2CCC(O)CC2)c2ncnc(N)c12 (centres unmarked) | RET | cell-free assay |  |  | 10 µM | remaining signal | 2%
CS(=O)(=O)N1CCCC(NC(=O)[C@H](CCC2CCCCC2)NC(=O)c2ccc(CNC(=O)c3cnc4ccccn34)cc2)C1 (some centres unmarked) | RET M918T | cell-free assay |  | competition with immobilised ligand | 0.1 µM | remaining binding | 93%
CN(c1nccc(-c2cnn3ncccc23)n1)C1CC1 | RET V804M | binding |  |  | 1 µM | remaining binding | 100%
C=CC(=O)Nc1cc(Nc2nccc(Nc3cc(Cl)c(F)cc3C(C)(C)O)n2)c(OC)cc1N1CC[C@@H](N(C)C)C1 | RET V804M | enzyme activity | inhibitor |  | 1 µM | inhibition | -6%
Nc1ncnc2occ(-c3ccc(NC(=O)Nc4cc(C(F)(F)F)ccc4F)cc3)c12 | RET V804M | cell-free assay |  |  | 20 µM | remaining signal | 0%
CCCOc1ccc(OC)c(F)c1C(=O)c1ccc(C(=O)N[C@@H]2CNC[C@H]2NC(=O)c2ccc3[nH]ncc3c2)cc1 | RET V804M | enzyme activity | inhibitor |  | 10 µM | remaining activity | 4%
C[C@@H]1CCN(C(=O)CC#N)C[C@@H]1N(C)c1ncnc2[nH]ccc12 | RET | cell-free assay |  |  | 0.5 µM | remaining signal | 92.4%
CNC(=O)c1cc2c(Oc3ccc(NC(=O)C4(C(=O)Nc5ccc(F)cc5)CC4)cc3)ccnc2cc1OC | RET V804L | enzyme activity | inhibitor | radiometric | 1 µM | inhibition | 90%
Cc1cc(C)c(-n2ccn3nc(-c4cccnc4)cc23)cc1NC(=O)c1cc(C#N)cc(S(F)(F)(F)(F)F)c1 | RET V804L | cell-free assay |  | competition with immobilised ligand | 0.1 µM | remaining binding | 93.6%
Cc1ccc(Nc2nccc(N(C)c3ccc4c(C)n(C)nc4c3)n2)cc1S(N)(=O)=O | RET | cell-free assay |  |  | 0.5 µM | remaining signal | 25.7%
Cc1cc(NC(=O)c2cccc3cc(-c4cccc5[nH]nc(N)c45)ccc23)ccc1F | RET V804L | enzyme activity | inhibitor |  | 0.1 µM | activity vs control | 116%
COc1cc2ncnc(Nc3ccc(Oc4ccccc4)c(C)c3C)c2cc1OC | RET V804L | enzyme activity | inhibitor |  | 1 µM | inhibition | 2%
CCc1ccccc1C(=O)Nc1n[nH]c2c(C)c(F)c(C3C(C#N)=C(C)N(C)C(C)=C3C#N)cc12 | RET M918T | cell-free assay |  | competition with immobilised ligand | 1 µM | remaining binding | 64%
COc1ccc(NC(=O)Nc2cc(C)c3nc(NC(=O)c4ccccc4)sc3c2)c(OC)c1 | RET | enzyme activity | inhibitor | radiometric | 0.1 µM | remaining activity | 133%
CN(CCCC(F)(F)F)c1nccc(-c2cnn3ncccc23)n1 | RET V804M | binding |  |  | 1 µM | remaining binding | 100%
COc1cc(-c2cc(-c3ccc(N4CCNCC4)cc3)cnc2N)cc(OC)c1OC | RET V804L | enzyme activity | inhibitor |  | 0.1 µM | inhibition | 2%
COc1ccnn2ncc(-c3ccnc(N(C)C)n3)c12 | RET | binding |  |  | 1 µM | remaining binding | 100%

SMILES | target | read-out | mode | technique | tested at | measurement | result
CC/C(=N\NC(=O)NCc1cccc(O)c1)c1ccc(O)c(C)c1O | RET M918T | enzyme activity | inhibitor |  | 0.1 µM | inhibition | 1.1%
Cc1ccc(NC(=O)Nc2ccc(Nc3cc(-n4ccnc4)nc(C)n3)cc2)c(C)c1 | RET | enzyme activity | inhibitor | radiometric | 10 µM | remaining activity | 68.1%
c1cnn2ncc(-c3ccnc(N4CCC45COC5)n3)c2c1 | RET V804L | binding |  |  | 1 µM | remaining binding | 91%
COc1cc(NC(=O)Nc2cccc(Br)c2)cc2sc(NC(=O)c3ccccc3)nc12 | RET | enzyme activity | inhibitor | radiometric | 10 µM | remaining activity | 127%
CC(C)(O)c1cncc(-c2nc3ccc(F)cc3n2C2CC2)c1 | RET | cell-free assay |  | competition with immobilised ligand | 1 µM | remaining binding | 100%
Nc1nc(SCC(=O)Nc2ccc3c(c2)OCO3)[nH]c(=O)c1NC(=O)c1ccc(F)c(F)c1 | RET | enzyme activity | inhibitor | radiometric | 0.1 µM | remaining activity | 109%
O=c1nc(-c2ccccn2)sc2ccccc12 | RET V804M | binding |  | competition with immobilised ligand | 1 µM | remaining binding | 100%
COc1cc(NC(=O)Nc2ccc(Br)cc2)cc2sc(NC(=O)c3ccccc3)nc12 | RET | enzyme activity | inhibitor | radiometric | 10 µM | remaining activity | 106%
Nc1cnc(N2CCc3cc(S(=O)(=O)Nc4c(F)cc(Cl)cc4F)cc(N4CCCC4=O)c32)nc1 | RET | cell-free assay |  | competition with immobilised ligand | 1 µM | remaining binding | 89%
C[C@@H]1CCN(c2nccc(-c3cnn4ncccc34)n2)C1 | RET M918T | binding |  |  | 1 µM | remaining binding | 100%
CC(=O)Nc1c(C(C)=O)c(=O)n(C)c2nc(-c3ccc(Cl)cc3Cl)c(-c3ccc(Cl)cc3)cc12 | RET | cell-free assay |  | competition with immobilised ligand | 1 µM | remaining binding | 100%
O=C1NC(=O)c2cc(Nc3ccc(F)cc3)c(Nc3ccc(F)cc3)cc21 | RET | cell-free assay |  |  | 0.5 µM | remaining signal | 104%
CN(C)c1ncc(F)c(-c2cnn3ncccc23)n1 | RET | binding |  |  | 1 µM | remaining binding | 97%
CCN(CC)CCNC(=O)c1c(C)[nH]c(/C=C2\C(=O)Nc3ccc(F)cc32)c1C | RET | cell-free assay |  |  | 0.5 µM | remaining signal | 3.43%
CO[C@]1(C(=O)N[C@@H](C)c2ccc(-n3cc(F)cn3)nc2)CC[C@H](c2nc(C)cc(Nc3cc(C)[nH]n3)n2)CC1 | Proto-oncogene tyrosine-protein kinase receptor Ret (RET, Homo sapiens, UniProt P07949, L772A) | thermal stability |  | DSF | 10 µM | ΔTm | 11.7 °C
COCC(=O)Nc1cc(C(=O)NCc2ccc(C)c(F)c2)cc2ncn(CCc3ccccc3)c12 | RET | enzyme activity | inhibitor | radiometric | 0.1 µM | remaining activity | 133%
COc1ccc2c(c1)O[C@H](c1ccc(OC)c(OC)c1)C[C@@H]2NC(=O)C1(c2ccc3c(c2)OC(F)(F)O3)CC1 | RET V804M | cell-free assay |  | competition with immobilised ligand | 1 µM | remaining binding | 100%
Cc1cc(NC(=O)Nc2ccc(F)cc2)cc2sc(NC(=O)c3ccccc3)nc12 | RET | enzyme activity | inhibitor | radiometric | 0.1 µM | remaining activity | 146%
COc1ccc(CN2C3CC2CN(c2ccc(-c4cc(OCC(C)(C)O)cn5ncc(C#N)c45)cn2)C3)cn1 | RET | thermal stability |  | DSF | 10 µM | ΔTm | 9.5 °C
